Measured values from different studies.
AGTR2: Type-2 angiotensin II receptor (AGTR2, Homo sapiens, UniProt P50052)
PTGS1: Prostaglandin G/H synthase 1 (PTGS1, Ovis aries, UniProt P05979)
BCHE: Cholinesterase (BCHE, Equus caballus, UniProt P81908)

SMILES	target	assay	setting	inhibition [%]
COCc1c(-c2cc3cc(C)cc(OC)c3s2)c2c(N)ncnn2c1CN1CCNC(=O)C1	AGTR2	ligand displacement, radioligand	10 µM	9
Cc1ccc(-c2nc3ccccc3s2)c(-c2ccc(O)cc2)c1	PTGS1	enzyme activity, inhibitor, absorbance	10 µM	8.4
C#Cc1n[nH]c2c(-c3cn(C(C)c4ccccn4)c(=O)[nH]c3=O)cc(F)cc12 (centres unmarked)	Serine/threonine-protein kinase MARK1 (MARK1, Homo sapiens, UniProt Q9P0L2)	enzyme activity, inhibitor	1 µM	11.2
NS(=O)(=O)c1ccc(-c2ncccc2-c2nc3ccccc3s2)cc1	PTGS1	enzyme activity, inhibitor, absorbance	10 µM	0
Cn1cc(-c2cccc(N3CCc4c(sc5c4CC(C)(C)C5)C3=O)c2CO)cc(Nc2ccncn2)c1=O	SRSF protein kinase 2 (SRPK2, Homo sapiens, UniProt P78362)	enzyme activity, inhibitor	1 µM	-3
CS(=O)(=O)c1ccc(-c2ncc(Cl)cc2-c2nc3ccccc3s2)cc1	PTGS1	enzyme activity, inhibitor, absorbance	10 µM	0
COc1cc2c(cc1OC)C(=O)N(Cc1cccnc1)C2	BCHE	enzyme activity, inhibitor, Ellman	1 µM	-12.2
CS(=O)(=O)c1ccc(-c2ncccc2-c2nc3ccccc3s2)cc1	PTGS1	enzyme activity, inhibitor, absorbance	10 µM	21.5
Cn1cc(-c2cc(F)cc(N3CCn4c(cc5c4CCCC5)C3=O)c2CO)cc(Nc2ccc(N3CCN(C4COC4)CC3)cn2)c1=O	Serine/threonine-protein kinase MRCK alpha (CDC42BPA, Homo sapiens, UniProt Q5VT25)	enzyme activity, inhibitor	0.1 µM	2
COc1cc2c(cc1OC)C(=O)N(CC1CCN(Cc3cccnc3)CC1)C2	BCHE	enzyme activity, inhibitor, Ellman	1 µM	2.7
Nc1ccc(-c2nc3ccccc3s2)c(-c2ccc(O)cc2)c1	PTGS1	enzyme activity, inhibitor, absorbance	10 µM	14.2
COc1cc2c(cc1OC)C(=O)N(CCc1c[nH]c3ccccc13)C2	BCHE	enzyme activity, inhibitor, Ellman	1 µM	0.7
O=C(Nc1cccnn1)N1CCN([C@@H]2CCOc3cc(C(F)(F)F)ccc32)CC1	AGTR2	cell-free assay	20 µM	0
COc1ccc(S(=O)(=O)N2CCCCC2)cc1C	AGTR2	ligand displacement, radioligand	10 µM	< 30
COc1cc2c(cc1OC)C(=O)N(Cc1ccc3ccccc3n1)C2	BCHE	enzyme activity, inhibitor, Ellman	1 µM	-0.7
C[C@H](C(=O)N[C@H]1COc2ccccc2[C@@H]1S(C)(=O)=O)c1ccc(F)cc1	AGTR2	cell-free assay	10 µM	4
Nc1ccc(-c2ccccc2)c(-c2nc3ccccc3s2)c1	PTGS1	enzyme activity, inhibitor, absorbance	10 µM	59.1
COc1cc2c(cc1OC)C(=O)N(Cc1ccncc1)C2	BCHE	enzyme activity, inhibitor, Ellman	1 µM	-0.7
CN(C)Cc1ccc(-c2nc3ccccc3s2)c(-c2ccc(O)cc2)c1	PTGS1	enzyme activity, inhibitor, absorbance	10 µM	14.2
COc1cc2c(cc1OC)C(=O)N(Cc1n[nH]c3ccccc13)C2	BCHE	enzyme activity, inhibitor, Ellman	1 µM	-2.7
O=C(Nc1ccc(F)c(C(F)(F)F)c1)Nc1nnc(-c2ccncc2)s1	RecQ-like DNA helicase BLM (BLM, Homo sapiens, UniProt P54132)	enzyme activity, inhibitor	50 µM	99
Cc1ncc(C)n2nc(/C=C/c3nc(N4CCCC4)cc(N4CCOCC4)n3)nc12	cGMP-inhibited 3',5'-cyclic phosphodiesterase 3B (PDE3B, Homo sapiens, UniProt Q13370)	enzyme activity, inhibitor	10 µM	15
COc1cc2c(cc1OC)C(=O)N(Cc1nccc3ccccc13)C2	BCHE	enzyme activity, inhibitor, Ellman	1 µM	2
